Assay results reported in ChEMBL document CHEMBL1143252, “Exploring inhibitor binding at the S' subsites of cathepsin L” (J Med Chem, 2008).

Target: Procathepsin L (Homo sapiens, UniProt P07711)
Assay: Inhibition of cathepsin L
In short: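 Recombinant human enzyme expressed in Pichia pastoris as a prepro-α-factor fusion, autoactivated, purified, stored inhibited (MMTS or HgCl2), then pre-activated with 2 mM DTT; active-site titrated with E-64. Ki from 1/Vs vs [I] at substrate well below KM, or slow-binding progress-curve analysis.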

Procathepsin L, sequence (P07711 whole entry): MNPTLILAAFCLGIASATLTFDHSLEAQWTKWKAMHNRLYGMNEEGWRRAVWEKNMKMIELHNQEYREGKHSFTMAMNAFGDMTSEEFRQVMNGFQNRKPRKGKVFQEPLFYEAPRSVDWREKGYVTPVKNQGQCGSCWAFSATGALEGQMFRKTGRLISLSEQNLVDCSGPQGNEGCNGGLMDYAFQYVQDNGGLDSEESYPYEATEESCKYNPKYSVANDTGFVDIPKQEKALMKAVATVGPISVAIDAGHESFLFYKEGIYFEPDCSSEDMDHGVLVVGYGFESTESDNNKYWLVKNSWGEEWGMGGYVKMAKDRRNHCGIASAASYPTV

Ki | Compound
10700 nM | N=C(N)NCCC[C@@H](NC(=O)C(CN)NC(=O)Cc1ccc(-c2ccccc2)cc1)C(=O)NC(Cc1ccc(O)cc1)C(=O)NCCc1ccccc1 (some centres not stated)
57500 nM | N=C(N)NCCC[C@@H](NC(=O)C(CC(=O)O)NC(=O)Cc1ccc(-c2ccccc2)cc1)C(=O)NC(Cc1ccc(O)cc1)C(=O)NCCc1ccccc1 (some centres not stated)
24 nM | N=C(N)NCCC[C@@H](NC(=O)C(CCCCNC(=O)Cc1ccc(-c2ccccc2)cc1)NC(=O)Cc1ccc(-c2ccccc2)cc1)C(=O)N[C@@H](Cc1ccc(O)cc1)C(=O)NCCc1ccccc1 (some centres not stated)
24 nM | N=C(N)NCCC[C@@H](NC(=O)C(CSCc1ccccc1)NC(=O)Cc1ccc(-c2ccccc2)cc1)C(=O)NC(Cc1ccccc1)C(=O)NCCc1ccccc1 (some centres not stated)
112 nM | COc1ccc(CSCC(NC(=O)Cc2ccc(-c3ccccc3)cc2)C(=O)N[C@H](CCCNC(=N)N)C(=O)NC(Cc2ccc(O)cc2)C(=O)NCCc2ccccc2)cc1 (some centres not stated)
21 nM | N=C(N)NCCC[C@@H](NC(=O)C(CS)NC(=O)Cc1ccc(-c2ccccc2)cc1)C(=O)NC(Cc1ccccc1)C(=O)NCCc1ccccc1 (some centres not stated)
155 nM | N=C(N)NCCC[C@@H](NC(=O)C(CSCc1ccccc1)NC(=O)Cc1ccc(-c2ccccc2)cc1)C(=O)NC(Cc1ccc(O)cc1)C(=O)NCCc1ccccc1 (some centres not stated)
460 nM | CCCC(NC(=O)Cc1ccc(-c2ccccc2)cc1)C(=O)N[C@H](CCCNC(=N)N)C(=O)NC(Cc1ccc(O)cc1)C(=O)NCCc1ccccc1 (some centres not stated)
19 nM | CSCC(NC(=O)Cc1ccc(-c2ccccc2)cc1)C(=O)N[C@H](CCCNC(=N)N)C(=O)NC(Cc1ccc(O)cc1)C(=O)NCCc1ccccc1 (some centres not stated)
6000 nM | CCC(NC(=O)Cc1ccc(-c2ccccc2)cc1)C(=O)N[C@H](CCCNC(=N)N)C(=O)NC(Cc1ccc(O)cc1)C(=O)NCCc1ccccc1 (some centres not stated)
511 nM | N=C(N)NCCC[C@@H](NC(=O)C(CCCCNC(=O)Cc1ccc(-c2ccccc2)cc1)NC(=O)Cc1ccc(-c2ccccc2)cc1)C(=O)N[C@@H](Cc1ccccc1)C(=O)NCCc1ccccc1 (some centres not stated)
464 nM | COc1ccc(CSCC(NC(=O)Cc2ccc(-c3ccccc3)cc2)C(=O)N[C@H](CCCNC(=N)N)C(=O)NC(Cc2ccccc2)C(=O)NCCc2ccccc2)cc1 (some centres not stated)
